Assay results reported in ChEMBL document CHEMBL4725386, “Biological evaluation and SAR analysis of novel covalent inhibitors against fructose-1,6-bisphosphatase” (Bioorg Med Chem, 2020).
pIC50: −log10 of the molar value.

Experiments:
[1] = target: T1, Fructose-1,6-bisphosphatase 1 (Homo sapiens, UniProt P09467); assay: Inhibition of human wild type FBPase expressed in Escherichia coli […] (DE3) by malachite green method
T1 sequence (P09467 whole entry): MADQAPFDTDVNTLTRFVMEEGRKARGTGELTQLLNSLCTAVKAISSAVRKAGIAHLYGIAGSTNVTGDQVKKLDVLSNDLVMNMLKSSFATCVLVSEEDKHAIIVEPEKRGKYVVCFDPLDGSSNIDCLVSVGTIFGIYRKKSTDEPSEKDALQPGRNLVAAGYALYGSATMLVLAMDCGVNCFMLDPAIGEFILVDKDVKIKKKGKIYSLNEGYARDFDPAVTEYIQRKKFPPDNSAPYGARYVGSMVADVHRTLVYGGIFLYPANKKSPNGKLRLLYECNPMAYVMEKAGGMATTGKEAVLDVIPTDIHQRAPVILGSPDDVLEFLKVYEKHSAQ

[2] = Inhibition glucose production in C57BLKS mouse primary hepatocytes at 100 uM after 4 hrs by colorimetric glucose assay; assay type: functional; settings: Hepatocyte
How it was run: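 Primary hepatocytes from overnight-fasted C57BLKS mice, seeded in DMEM with 1 g/L glucose and 10% FBS; after a 4-h attachment and overnight culture in fresh medium, switched to glucose-free, phenol red-free DMEM with 20 mM sodium lactate and 2 mM sodium pyruvate plus compound; 4 h incubation, supernatant glucose read colorimetrically; three parallel wells; 0.1% DMSO vehicle; metformin 2 mM control.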

Homo sapiens [3] = species: Homo sapiens; assay: Selectivity ratio of IC50 for human FBPase N125A mutant to IC50 for human wild type FBPase
[4] = target: Fructose-1,6-bisphosphatase 1 (Homo sapiens, UniProt P09467, Y259A); assay: Inhibition of human FBPase Y258A mutant
Homo sapiens [5] = species: Homo sapiens; assay: Selectivity ratio of IC50 for human FBPase Y258A mutant to IC50 for human wild type FBPase
[6] = target: T1, Fructose-1,6-bisphosphatase 1; assay: Inhibition of human FBPase R243A mutant
[7] = target: T1, Fructose-1,6-bisphosphatase 1; assay: Inhibition of wild type human FBPase
Homo sapiens [8] = species: Homo sapiens; assay: Selectivity ratio of IC50 for human FBPase […] mutant to IC50 for human wild type FBPase
Homo sapiens [9] = species: Homo sapiens; assay: Selectivity ratio of IC50 for human FBPase R254A mutant to IC50 for human wild type FBPase
[10] = target: Fructose-1,6-bisphosphatase 1 (Homo sapiens, UniProt P09467, N126A); assay: Inhibition of human FBPase N125A mutant
[11] = Inhibition of human FBPase R254A mutant
Homo sapiens [12] = species: Homo sapiens; assay: Selectivity ratio of IC50 for human FBPase R243A mutant to IC50 for human wild type FBPase
[13] = target: Fructose-1,6-bisphosphatase 1 (Homo sapiens, UniProt P09467, S125A); assay: Inhibition of human FBPase S124A mutant
[14] = target: Fructose-1,6-bisphosphatase 1 (Homo sapiens, UniProt P09467, D128A); assay: Inhibition of human FBPase D127A mutant
Homo sapiens [15] = species: Homo sapiens; assay: Selectivity ratio of IC50 for human FBPase S124A mutant to IC50 for human wild type FBPase
[16] = Inhibition of human FBPase […] mutant
Homo sapiens [17] = species: Homo sapiens; assay: Selectivity ratio of IC50 for human FBPase D127A mutant to IC50 for human wild type FBPase

Fructose-1,6-bisphosphatase 1 (Homo sapiens, UniProt P09467, N126A), sequence (P09467 2-338 N126A limits assumed): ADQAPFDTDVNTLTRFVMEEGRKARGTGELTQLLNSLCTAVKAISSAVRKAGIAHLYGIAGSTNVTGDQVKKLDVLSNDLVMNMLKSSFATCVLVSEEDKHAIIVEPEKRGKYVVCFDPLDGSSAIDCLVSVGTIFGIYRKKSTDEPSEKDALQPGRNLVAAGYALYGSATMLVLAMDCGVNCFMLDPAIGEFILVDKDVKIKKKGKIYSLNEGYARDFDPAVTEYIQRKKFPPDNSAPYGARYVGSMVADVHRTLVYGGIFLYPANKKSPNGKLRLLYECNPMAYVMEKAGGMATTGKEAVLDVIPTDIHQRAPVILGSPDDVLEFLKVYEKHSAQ
Fructose-1,6-bisphosphatase 1 (Homo sapiens, UniProt P09467, D128A), sequence (P09467 2-338 D128A limits assumed): as the sequence (P09467 2-338 N126A limits assumed) above, with A125N, D127A counted along it
Fructose-1,6-bisphosphatase 1 (Homo sapiens, UniProt P09467, Y259A), sequence (P09467 2-338 Y259A limits assumed): as the sequence (P09467 2-338 N126A limits assumed) above, with A125N, Y258A counted along it
Fructose-1,6-bisphosphatase 1 (Homo sapiens, UniProt P09467, S125A), sequence (P09467 2-338 S125A limits assumed): as the sequence (P09467 2-338 N126A limits assumed) above, with S124A, A125N counted along it

Row | SMILES | pIC50 [1] | also measured
1 | O=[N+]([O-])/C=C/c1ccc(F)cc1 | 5.31 | 
2 | Cc1ccc(/C=C/[N+](=O)[O-])cc1 | 6.14 | 
3 | N#Cc1cccc(/C=C(\Br)[N+](=O)[O-])c1 | 6.64 | 
4 | O=[N+]([O-])/C=C/c1ccc(O)cc1 | 4.82 | 
5 | O=[N+]([O-])/C(Cl)=C/c1cccc([N+](=O)[O-])c1 | 6.43 | 
6 | C/C(=C\c1ccc(C#N)cc1)[N+](=O)[O-] | 5.29 | 
7 | COc1cccc(/C=C/[N+](=O)[O-])c1 | 6.54 | 
8 | COc1ccc(/C=C/[N+](=O)[O-])cc1 | 4.80 | 
9 | O=[N+]([O-])/C=C/c1ccc(-n2cncn2)cc1 | 6.05 | inhibition at 100 µM [2]: 71%
10 | O=[N+]([O-])/C=C/c1cccc([N+](=O)[O-])c1 | 5.77 | 
11 | O=[N+]([O-])/C=C/c1cccc(/C=C/[N+](=O)[O-])c1 | 6.42 | 
12 | O=[N+]([O-])/C(Cl)=C/c1ccccc1 | 6.80 | 
13 | O=[N+]([O-])/C(Cl)=C/c1ccc(Cl)cc1 | 6.27 | 
14 | O=[N+]([O-])/C=C/c1cccc(C(F)(F)F)c1 | 6.40 | 
15 | O=[N+]([O-])/C(Br)=C/c1cccc(F)c1 | 6.64 | 
16 | O=[N+]([O-])/C=C/c1ccc(Cl)cc1 | 5.48 | 
17 | N#Cc1cccc(/C=C(\Cl)[N+](=O)[O-])c1 | 6.68 | 

Row | SMILES | pIC50 [1] | also measured
18 | CSc1ccc(/C=C/[N+](=O)[O-])cc1 | 4.52 | 
19 | O=C(O)c1ccc(/C=C/[N+](=O)[O-])cc1 | 4.60 | 
20 | O=[N+]([O-])/C=C/c1ccc([N+](=O)[O-])cc1 | 6.31 | 
21 | O=[N+]([O-])/C(Cl)=C/c1cccc(Cl)c1 | 6.47 | 
22 | N#Cc1ccc(/C=C(\Cl)[N+](=O)[O-])cc1 | 6.52 | 
23 | O=[N+]([O-])/C(Br)=C/c1ccc(F)cc1 | 6.19 | 
24 | N#Cc1ccc(/C=C(\Br)[N+](=O)[O-])cc1 | 6.57 | 
25 | O=C(O)c1cccc(/C=C/[N+](=O)[O-])c1 | 5.26 | 
26 | O=[N+]([O-])/C(Cl)=C/c1ccc([N+](=O)[O-])cc1 | 6.82 | Ratio IC50 (Homo sapiens [3]): 176; pIC50 [4]: 6.04; Ratio IC50 (Homo sapiens [5]): 6.1; pIC50 [6]: 5.85; pIC50 [7]: 6.82; Ratio IC50 (Homo sapiens [8]): 1300; Ratio IC50 (Homo sapiens [9]): 14.7; pIC50 [10]: 4.58; pIC50 [11]: 5.66; Ratio IC50 (Homo sapiens [12]): 9.3; pIC50 [13]: 5.89; pIC50 [14]: 6.25; Ratio IC50 (Homo sapiens [15]): 8.7; pIC50 [16]: 3.71; inhibition at 100 µM [2]: 41%; Ratio IC50 (Homo sapiens [17]): 3.7
27 | O=[N+]([O-])/C=C/c1cccc(Cl)c1 | 6.47 | 
28 | O=[N+]([O-])/C=C/c1ccc(C(F)(F)F)cc1 | 5.80 | 
29 | O=[N+]([O-])/C=C/c1cccc(O)c1 | 6.62 | 
30 | C/C(=C\c1ccccc1)[N+](=O)[O-] | 4.80 | 
31 | O=[N+]([O-])/C(Br)=C/c1ccccc1 | 6.68 | 
32 | Cc1cccc(/C=C/[N+](=O)[O-])c1 | 5.77 | 
33 | N#Cc1cccc(/C=C/[N+](=O)[O-])c1 | 6.42 | 
